pIC50: −log10 of the molar value. The source made the active and inactive calls. The rule behind the calls is not given here.
What was measured:
[1] = system: KB; assay: Cytotoxicity against human KB cells expressing human RFC/FRalpha/PCFT assessed as depletion of ATP pools at 1 uM after 24 hrs by ion-pair HPLC analysis; type: functional
Outline: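 KB cells in FF-RPMI/10% DFBS with 2 mM glutamine and 2 nM LCV were exposed to 1 μM drug for 24 h. They were trypsinized and washed, and nucleotides were extracted. ATP was quantified by reversed-phase ion-pair HPLC on a C18 column. Results are means ± standard errors.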

[2] = system: KB; assay: Cell cycle arrest in human KB cells assessed as accumulation at sub-G1 phase at 1 uM after 96 hrs by propidium iodide staining-based flow cytometry (reference value: 3.5%); type: functional
[3] = system: KB; assay: Induction of apoptosis in human KB cells assessed as viable cells at 1 uM after 96 hrs by Annexin V-FITC/7-AAD staining-based flow cytometry (RVB = 89.6%); type: functional; conditions: read-out: Activity
[4] = system: KB; assay: Cell cycle arrest in human KB cells assessed as accumulation at S phase at 1 uM after 96 hrs by propidium iodide staining-based flow cytometry (reference value: 15.9%); type: functional
[5] = system: KB; assay: Cytotoxicity against human KB cells expressing human RFC/FRalpha/PCFT after 96 hrs by CellTitre-Blue fluorescence assay; type: functional, cell-based
Outline: (§1)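 KB cells were grown in FF-RPMI with DFBS and 2 nM LCV, exposed to antifolate (0–1 μM) for 96 h at 37 °C, and read by CellTiter-Blue fluorescence. IC50 was taken from dose–response curves relative to untreated cells. Protection arms added adenosine 60 μM, thymidine 10 μM, AICA 320 μM, or folic acid 200 nM. Means of 3–10 experiments.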

[6] = system: R2; assay: Cytotoxicity against chinese hamster R2 cells expressing human PCFT4 after 96 hrs by CellTitre-Blue fluorescence assay; type: functional, cell-based, Cricetulus griseus; conditions: R2, 96 h
[7] = Cytotoxicity against chinese hamster RT16 cells expressing human FRalpha after 96 hrs by CellTitre-Blue fluorescence assay in presence of folic acid; type: functional, cell-based; conditions: Cricetulus griseus, RT16, 96 h
Outline: (§2)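 CHO sublines were grown in FF-RPMI/DFBS; transfectants were maintained with G418. Cells were exposed to antifolate (0–1 μM) for 96 h at 37 °C with 2 nM LCV (RT16) or 25 nM LCV (R2/PCFT4). PC43-10 cells were grown in standard RPMI1640/DFBS instead. FRα specificity was tested by adding 200 nM folic acid. Viable cells were read by CellTiter-Blue fluorescence (ex 560/em 590), and IC50 was taken from dose–response curves; means of 3–10 experiments.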

[8] = system: KB; assay: Cell cycle arrest in human KB cells assessed as accumulation at G1/G0 phase at 1 uM after 96 hrs by propidium iodide staining-based flow cytometry (reference value: 67.4%); type: functional
[9] = Cytotoxicity against chinese hamster R2(VC) cells after 96 hrs by CellTitre-Blue fluorescence assay; type: functional, cell-based; conditions: Cricetulus griseus; outline: as §2
[10] = system: KB; assay: Cell cycle arrest in human KB cells assessed as accumulation at G2/M phase at 1 uM after 96 hrs by propidium iodide staining-based flow cytometry (reference value: 13.2%); type: functional
[11] = system: KB; assay: Cell cycle arrest in human KB cells after 48 hrs by propidium iodide staining-based flow cytometry; type: functional
Outline: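 KB cells exposed to 1 μM drug for 48 h in FF-RPMI with 10% DFBS and 2 nM LCV, harvested by trypsin and fixed in ice-cold ethanol. Stained with 50 μg/mL PI plus 100 μg/mL RNase for at least 20 min at room temperature in the dark. Flow cytometry counted at least 10 000 events. G1/G0, S, G2/M and sub-G1 fractions were fitted by Watson Pragmatic model.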

[12] = system: KB; assay: Cytotoxicity against human KB cells expressing human RFC/FRalpha/PCFT after 96 hrs by CellTitre-Blue fluorescence assay in presence of adenosine; type: functional, cell-based; outline: as §1
[13] = target: Bifunctional purine biosynthesis protein ATIC (Homo sapiens) (UniProt P31939); assay: Inhibition of AICARFTase in human KB cells assessed as accumulation of ZMP at 1 uM after 48 hrs by HPLC analysis; type: cell-based
Chain of Bifunctional purine biosynthesis protein ATIC (Homo sapiens) (P31939 whole entry, looked up): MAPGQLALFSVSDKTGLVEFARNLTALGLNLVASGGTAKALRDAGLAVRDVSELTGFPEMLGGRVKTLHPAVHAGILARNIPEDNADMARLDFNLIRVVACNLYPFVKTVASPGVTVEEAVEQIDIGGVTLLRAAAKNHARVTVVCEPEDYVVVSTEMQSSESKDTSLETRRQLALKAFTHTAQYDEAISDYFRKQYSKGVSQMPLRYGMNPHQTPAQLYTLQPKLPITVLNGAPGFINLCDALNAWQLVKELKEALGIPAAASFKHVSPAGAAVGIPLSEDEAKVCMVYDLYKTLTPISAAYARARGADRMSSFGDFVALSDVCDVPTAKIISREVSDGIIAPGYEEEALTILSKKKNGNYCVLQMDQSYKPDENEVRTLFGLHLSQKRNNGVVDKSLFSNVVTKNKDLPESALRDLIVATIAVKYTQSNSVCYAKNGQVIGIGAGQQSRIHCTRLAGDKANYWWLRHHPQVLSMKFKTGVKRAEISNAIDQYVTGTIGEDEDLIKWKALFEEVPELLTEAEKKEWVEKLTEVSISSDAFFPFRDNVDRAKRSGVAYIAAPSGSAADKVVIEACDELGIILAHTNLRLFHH
Outline: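 KB cells were treated with 1 μM drug for 48 h in FF-RPMI/10% DFBS with 2 nM LCV. Metabolites were extracted with 5% TCA and then ether. They were separated by SAX ion-exchange HPLC using an NH4H2PO4 gradient (5 mM pH 2.8 to 750 mM pH 3.9) over 25 min with detection at 280 nm. ZMP was quantified against a standard curve with an AraCMP internal control; three experiments.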

[14] = system: KB; assay: Induction of apoptosis in human KB cells assessed as late apoptotic cells at 1 uM after 96 hrs by Annexin V-FITC/7-AAD staining-based flow cytometry (reference value: 2.09%); type: functional
[15] = target: Folate receptor alpha (Homo sapiens) (UniProt P15328); assay: Displacement of [3H]folic acid from human FRalpha expressed in chinese hamster RT16 cells after 15 mins by scintillation counting analysis; type: cell-based
Chain of Folate receptor alpha (Homo sapiens) (P15328 25-234 limits assumed): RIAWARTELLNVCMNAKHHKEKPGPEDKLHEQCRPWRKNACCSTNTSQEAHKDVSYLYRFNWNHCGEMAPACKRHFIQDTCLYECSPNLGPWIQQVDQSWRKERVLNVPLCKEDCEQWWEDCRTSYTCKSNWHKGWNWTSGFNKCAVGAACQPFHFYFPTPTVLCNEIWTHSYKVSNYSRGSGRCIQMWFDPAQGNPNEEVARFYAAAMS
Outline: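 FRα-expressing RT16 CHO cells (~1.5 × 10^6) were grown as monolayers. Bound folates were stripped with ice-cold acetate buffer (pH 3.5), then neutralised with HEPES-buffered saline (pH 7.4). Cells were then competed with [3H]folic acid against graded unlabelled ligand. Bound label read by scintillation, normalised to Folin-phenol protein (pmol/mg). Relative affinity = inverse molar ratio for 50% displacement, folic acid set at 1. Three experiments.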

[16] = system: KB; assay: Induction of apoptosis in human KB cells assessed as early apoptotic cells at 1 uM after 96 hrs by Annexin V-FITC/7-AAD staining-based flow cytometry (reference value: 0.485%); type: functional

inhibition [13]: Active
Activity [15]: Active
Structure (SMILES): Nc1nc2[nH]cc(CCCCc3ccc(C(=O)N[C@@H](CCC(=O)O)C(=O)O)cc3)c2c(=O)[nH]1
inhibition at 1 µM [1]: > 90%
Activity [2]: 36.7%
viability at 1 µM [3]: 39%
Activity [4]: 48.2%
pIC50 [5]: 7.90
pIC50 [6]: 6.08
pIC50 [7]: < 6.00
Activity [8]: 12.9%
pIC50 [9]: < 6.00
Activity [10]: 2.3%
Activity [11]: Active
Activity [12]: inactive
Activity [14]: 26.7%
Activity [16]: 33.8%

From ChEMBL document CHEMBL3102834, “Discovery of 5-substituted pyrrolo[2,3-d]pyrimidine antifolates as dual-acting inhibitors of glycinamide ribonucleotide formyltransferase and 5-aminoimidazole-4-carboxamide ribonucleotide formyltransferase in de novo purine nucleotide biosynthesis: implications of inhibiting …” (J Med Chem, 2013)
